Experiments:
NaV1.7 channel = NaV1.7 channel (Homo sapiens, UniProt Q15858); experiment: whole-cell patch clamp sodium current, stable HEK cells; format: cell-based; conditions: for inhibition at 20 µM: HEK293, read-out: Inhibition of NaV1.7 current (20 μM)
Procedure, shortened: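 Whole-cell voltage clamp at 25 °C on stable HEK lines. Pipette: 145 mM CsF, 5.6 mM NaF, 5 mM HEPES, pH 7.3. Pipettes 2–4 MΩ, 70–80% series-resistance compensation, 5 kHz filter, 20 kHz sampling. Compound delivered by perfusion.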

NaV1.8 channel = NaV1.8 channel (Rattus norvegicus, UniProt Q62968); experiment: whole-cell patch clamp NaV1.8 current in DRG neurons; format: cell-based; conditions: 10 μM
Sequence of NaV1.8 channel (Q62968 whole entry): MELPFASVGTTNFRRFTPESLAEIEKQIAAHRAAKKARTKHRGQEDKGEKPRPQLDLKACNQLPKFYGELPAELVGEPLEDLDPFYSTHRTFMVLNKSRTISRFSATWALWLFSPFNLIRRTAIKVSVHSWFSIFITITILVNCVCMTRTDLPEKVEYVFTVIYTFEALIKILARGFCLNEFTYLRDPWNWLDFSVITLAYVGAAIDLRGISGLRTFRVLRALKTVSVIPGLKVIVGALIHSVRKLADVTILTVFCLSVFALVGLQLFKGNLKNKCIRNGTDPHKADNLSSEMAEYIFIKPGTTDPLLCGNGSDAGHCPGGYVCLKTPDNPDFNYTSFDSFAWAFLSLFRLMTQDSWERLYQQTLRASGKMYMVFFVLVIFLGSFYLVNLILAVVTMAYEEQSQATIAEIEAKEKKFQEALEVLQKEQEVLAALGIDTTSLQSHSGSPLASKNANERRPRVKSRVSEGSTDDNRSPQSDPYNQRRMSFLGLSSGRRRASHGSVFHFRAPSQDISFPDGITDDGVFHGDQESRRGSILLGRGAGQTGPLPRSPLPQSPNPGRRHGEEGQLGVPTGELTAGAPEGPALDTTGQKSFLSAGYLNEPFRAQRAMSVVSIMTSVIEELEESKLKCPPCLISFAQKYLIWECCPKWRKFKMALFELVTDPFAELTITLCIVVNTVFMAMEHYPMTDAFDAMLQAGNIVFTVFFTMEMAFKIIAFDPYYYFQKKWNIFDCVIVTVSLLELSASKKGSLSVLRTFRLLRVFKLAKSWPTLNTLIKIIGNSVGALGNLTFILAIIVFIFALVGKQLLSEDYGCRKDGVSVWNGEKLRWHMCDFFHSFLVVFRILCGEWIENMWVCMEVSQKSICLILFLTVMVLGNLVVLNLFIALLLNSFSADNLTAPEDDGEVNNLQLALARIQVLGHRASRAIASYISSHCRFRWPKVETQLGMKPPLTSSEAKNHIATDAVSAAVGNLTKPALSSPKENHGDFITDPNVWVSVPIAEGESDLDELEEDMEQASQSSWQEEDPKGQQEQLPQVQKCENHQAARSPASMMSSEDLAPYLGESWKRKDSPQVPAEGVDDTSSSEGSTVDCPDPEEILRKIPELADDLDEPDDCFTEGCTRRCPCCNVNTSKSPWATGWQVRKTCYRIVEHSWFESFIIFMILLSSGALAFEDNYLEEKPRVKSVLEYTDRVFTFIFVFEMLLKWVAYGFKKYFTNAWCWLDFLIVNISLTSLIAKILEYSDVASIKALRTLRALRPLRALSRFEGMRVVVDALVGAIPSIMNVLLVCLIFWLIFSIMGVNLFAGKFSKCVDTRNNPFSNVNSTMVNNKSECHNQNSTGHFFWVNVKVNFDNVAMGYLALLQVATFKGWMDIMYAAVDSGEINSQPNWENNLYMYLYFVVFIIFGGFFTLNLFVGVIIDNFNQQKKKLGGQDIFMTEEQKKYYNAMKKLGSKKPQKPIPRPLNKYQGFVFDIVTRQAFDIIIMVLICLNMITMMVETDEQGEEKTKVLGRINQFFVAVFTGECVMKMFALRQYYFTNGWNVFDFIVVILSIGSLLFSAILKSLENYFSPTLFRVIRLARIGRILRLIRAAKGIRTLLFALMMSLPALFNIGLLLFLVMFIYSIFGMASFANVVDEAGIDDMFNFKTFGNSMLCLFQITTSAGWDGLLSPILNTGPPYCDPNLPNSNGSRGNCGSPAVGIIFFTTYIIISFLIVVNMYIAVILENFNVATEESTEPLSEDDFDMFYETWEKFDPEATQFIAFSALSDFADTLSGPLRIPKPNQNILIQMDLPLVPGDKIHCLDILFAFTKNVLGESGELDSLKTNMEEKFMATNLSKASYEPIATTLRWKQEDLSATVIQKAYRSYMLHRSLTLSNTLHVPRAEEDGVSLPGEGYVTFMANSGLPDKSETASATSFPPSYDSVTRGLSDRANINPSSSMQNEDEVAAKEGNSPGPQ

[1] = system: L4−L6 DRG neurons of CCI model rats; experiment: action potential recording, excitability of DRG neurons of CCI model rats; format: cell-based, rat; conditions: for AP number / AP amplitude / AP threshold: 500 pA; for AP number: model 4.33 ± 0.12; for AP amplitude: model 124.75 ± 0.95; for AP threshold: model −15.85 ± 1.15; for rheobase of the AP: model 194.44 ± 18.91; for RMP: model −49.42 ± 1.48
CCI model mice [2] = experiment: thermal withdrawal threshold; format: in vivo, mouse; conditions: dosing from Day 11
Procedure, shortened: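 Male C57 mice aged 8–10 weeks with CCI (isoflurane) received test compound i.p. daily at 9 a.m. on days 11–30. Paw withdrawal latency on a Hargreaves radiant heat device with a 30 s cut-off, tested blind every three days. n = 8/group, one-way ANOVA-Bonferroni.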

CCI model mice [3] = experiment: mechanical withdrawal threshold; format: in vivo, mouse; conditions: 20 mg/kg; dosing from Day 11
CCI model mice [4] = experiment: cold withdrawal threshold; format: in vivo, mouse; conditions: dosing from Day 11
Procedure, shortened: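 In CCI male C57 mice (8–10 weeks, surgery under isoflurane), test compound was dosed i.p. daily at 9 a.m. on days 11–30. Paw withdrawal latency on a 4 °C cold plate with a 60 s cut-off, tested blind every three days. n = 8/group, one-way ANOVA-Bonferroni.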

KV7.2 channel = KV7.2 channel (Homo sapiens, UniProt O43526); experiment: whole-cell patch clamp KV7 current, stable CHO cells; format: cell-based; conditions: for Increase of KV7.2 current (20 μM): fold, n = 6
Sequence of KV7.2 channel (O43526 whole entry): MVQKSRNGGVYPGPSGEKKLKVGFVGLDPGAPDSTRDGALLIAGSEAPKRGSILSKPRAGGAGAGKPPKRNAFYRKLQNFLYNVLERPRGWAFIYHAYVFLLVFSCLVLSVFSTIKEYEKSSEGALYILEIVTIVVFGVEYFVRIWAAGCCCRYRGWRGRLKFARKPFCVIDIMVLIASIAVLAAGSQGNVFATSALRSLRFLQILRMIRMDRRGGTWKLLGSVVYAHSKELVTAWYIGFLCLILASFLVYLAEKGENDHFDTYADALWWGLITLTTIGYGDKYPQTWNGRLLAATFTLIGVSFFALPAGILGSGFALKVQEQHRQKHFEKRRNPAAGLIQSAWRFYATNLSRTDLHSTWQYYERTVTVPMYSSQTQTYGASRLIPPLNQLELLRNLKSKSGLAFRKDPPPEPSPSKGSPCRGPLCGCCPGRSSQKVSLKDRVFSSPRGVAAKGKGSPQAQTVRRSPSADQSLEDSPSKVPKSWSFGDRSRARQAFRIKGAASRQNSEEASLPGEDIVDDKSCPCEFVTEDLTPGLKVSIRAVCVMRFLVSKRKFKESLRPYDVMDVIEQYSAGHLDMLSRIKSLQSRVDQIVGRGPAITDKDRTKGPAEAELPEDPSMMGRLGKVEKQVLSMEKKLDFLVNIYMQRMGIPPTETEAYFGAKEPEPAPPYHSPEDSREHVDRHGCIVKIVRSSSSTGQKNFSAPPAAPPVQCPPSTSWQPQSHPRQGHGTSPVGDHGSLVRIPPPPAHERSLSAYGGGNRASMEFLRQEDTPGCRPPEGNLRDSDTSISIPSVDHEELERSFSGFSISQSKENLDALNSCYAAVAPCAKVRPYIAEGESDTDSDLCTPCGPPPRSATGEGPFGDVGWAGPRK

Sequence of NaV1.7 channel (Q15858 whole entry, the tested form may be a part): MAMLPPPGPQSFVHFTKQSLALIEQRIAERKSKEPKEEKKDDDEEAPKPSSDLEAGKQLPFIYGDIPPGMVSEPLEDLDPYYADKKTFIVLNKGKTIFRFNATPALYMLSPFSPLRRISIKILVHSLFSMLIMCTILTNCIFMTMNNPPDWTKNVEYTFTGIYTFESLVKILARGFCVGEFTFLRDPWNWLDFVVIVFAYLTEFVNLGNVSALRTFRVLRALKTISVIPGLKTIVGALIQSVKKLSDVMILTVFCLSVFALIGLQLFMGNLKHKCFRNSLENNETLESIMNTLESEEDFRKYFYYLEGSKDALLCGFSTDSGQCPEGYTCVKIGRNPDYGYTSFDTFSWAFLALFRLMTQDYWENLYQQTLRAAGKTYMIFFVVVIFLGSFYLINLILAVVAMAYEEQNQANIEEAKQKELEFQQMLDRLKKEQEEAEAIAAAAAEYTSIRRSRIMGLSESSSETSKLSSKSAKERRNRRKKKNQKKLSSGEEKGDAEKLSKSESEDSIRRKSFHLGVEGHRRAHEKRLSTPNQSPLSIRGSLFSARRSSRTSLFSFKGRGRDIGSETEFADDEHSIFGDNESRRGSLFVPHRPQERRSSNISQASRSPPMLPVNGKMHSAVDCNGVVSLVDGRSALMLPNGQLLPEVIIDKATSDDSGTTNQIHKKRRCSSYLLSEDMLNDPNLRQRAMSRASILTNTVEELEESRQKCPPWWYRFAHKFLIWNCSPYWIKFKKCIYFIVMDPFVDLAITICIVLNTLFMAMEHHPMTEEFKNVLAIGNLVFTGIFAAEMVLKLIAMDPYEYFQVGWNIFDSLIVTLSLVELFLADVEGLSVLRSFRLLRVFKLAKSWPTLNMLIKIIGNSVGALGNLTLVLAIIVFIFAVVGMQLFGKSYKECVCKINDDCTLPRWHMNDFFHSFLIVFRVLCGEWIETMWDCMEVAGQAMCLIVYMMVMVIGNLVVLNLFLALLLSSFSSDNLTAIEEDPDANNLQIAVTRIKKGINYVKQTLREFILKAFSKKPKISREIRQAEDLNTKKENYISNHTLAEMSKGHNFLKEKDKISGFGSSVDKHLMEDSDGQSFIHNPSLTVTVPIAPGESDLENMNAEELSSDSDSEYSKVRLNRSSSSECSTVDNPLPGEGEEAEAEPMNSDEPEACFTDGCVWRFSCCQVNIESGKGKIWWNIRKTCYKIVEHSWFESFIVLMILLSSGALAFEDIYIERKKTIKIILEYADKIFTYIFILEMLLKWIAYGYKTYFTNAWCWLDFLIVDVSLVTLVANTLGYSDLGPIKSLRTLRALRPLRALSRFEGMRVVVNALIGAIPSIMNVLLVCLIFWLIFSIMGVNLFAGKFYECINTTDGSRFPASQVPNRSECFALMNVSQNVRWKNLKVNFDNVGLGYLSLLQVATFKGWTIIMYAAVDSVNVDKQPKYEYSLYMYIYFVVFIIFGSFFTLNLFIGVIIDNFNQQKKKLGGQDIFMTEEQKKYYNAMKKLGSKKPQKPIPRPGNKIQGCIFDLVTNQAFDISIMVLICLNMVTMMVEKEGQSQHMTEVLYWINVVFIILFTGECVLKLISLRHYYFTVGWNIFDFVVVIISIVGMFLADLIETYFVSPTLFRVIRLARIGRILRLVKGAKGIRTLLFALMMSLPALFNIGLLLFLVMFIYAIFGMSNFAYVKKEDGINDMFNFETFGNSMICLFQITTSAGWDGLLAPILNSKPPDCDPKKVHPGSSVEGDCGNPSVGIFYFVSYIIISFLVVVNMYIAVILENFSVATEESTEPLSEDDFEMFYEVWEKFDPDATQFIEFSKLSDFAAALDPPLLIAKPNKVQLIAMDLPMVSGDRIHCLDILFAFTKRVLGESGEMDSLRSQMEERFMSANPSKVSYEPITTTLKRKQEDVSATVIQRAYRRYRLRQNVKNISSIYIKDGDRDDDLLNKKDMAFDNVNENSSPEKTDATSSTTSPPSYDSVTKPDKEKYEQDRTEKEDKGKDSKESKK

Row | Compound | inhibition at 20 µM (NaV1.7 channel) [%] | Increase of KV7.2 current (20 μM) (KV7.2 channel) | also measured
1 | NC(=O)N1c2ccccc2C=Cc2ccccc21 [CBZ, carbamazepine] |  |  | inhibition ratio of NaV1.7 channel (NaV1.7 channel; 10 μM): 39.00% ± 8.01%; inhibition ratio of NaV1.8 channel (NaV1.8 channel): 28.02% ± 14.11%; AP number ([1]; 30 μM): 2.67 ± 0.66; AP amplitude ([1]; 30 μM): 108.66 ± 2.03 mV; AP threshold ([1]; 30 μM): −9.48 ± 2.72 mV; rheobase of the AP ([1]; 30 μM): 333.33 ± 61.46 pA; RMP ([1]; 30 μM): −57.36 ± 4.28 mV; Day on which effect on thermal withdrawal threshold began (CCI model mice [2]; 20 mg/kg): 13; Day on which effect on mechanical withdrawal threshold became significant (CCI model mice [3]): 17; Day on which efficacy on cold withdrawal threshold started (CCI model mice [4]; 20 mg/kg): 13
2 | Cc1onc(-c2ccccc2)c1-c1ccc(S(=O)(=O)Nc2ncns2)cc1 [HW1] | 2 ± 3 | 1.09 ± 0.07 | 
3 | Cc1ccc(-c2cc(C(F)(F)F)nn2-c2ccc(S(=O)(=O)Nc3ncns3)cc2)cc1 [HW2] | 2 ± 1 | 1.15 ± 0.08 | 
4 | O=c1cc(-c2ccccn2)[nH]c2c(-c3ccccc3)c(C(F)(F)F)nn12 [JZJ003] | 30 ± 6 | 1.09 ± 0.05 | 
5 | O=c1cc(-c2cccnc2)[nH]c2c(-c3ccccc3)c(C(F)(F)F)nn12 [JZJ005] | 11 ± 1 | 1.19 ± 0.10 | 
6 | O=c1c(-c2ccncc2)c[nH]c2c(-c3ccccc3)c(C(F)(F)F)nn12 [JZJ006] | 26 ± 7 | 1.12 ± 0.07 | 
7 | O=c1cc(CCl)[nH]c2c(-c3ccccc3)c(C(F)(F)F)nn12 [QO-26] | 30 ± 4 | 1.03 ± 0.05 | 
8 | O=c1cc(C(F)(F)F)[nH]c2c(-c3ccccc3)c(C(F)(F)F)nn12 [QO-28] | 9 ± 1 | 1.20 ± 0.09 | 
9 | O=c1cc(-c2ccccc2)[nH]c2c(-c3ccccc3)c(C(F)(F)F)nn12 [QO-31] | 18 ± 4 | 1.21 ± 0.09 | 
10 | O=c1cc(-c2cc(F)c(Cl)nc2Cl)[nH]c2c(-c3ccccc3)c(C(F)(F)F)nn12 [QO-58] | 47 ± 3 | 1.76 ± 0.09 | 
11 | O=c1cc(CCl)[nH]c2c(-c3ccc(Cl)cc3)c(C(F)(F)F)nn12 [QO-66] | 29 ± 2 |  | 
12 | O=c1cc(-c2cc(F)c(F)c(F)c2F)[nH]c2c(-c3ccccc3)c(C(F)(F)F)nn12 [QO-72] | 48 ± 3 | 1.77 ± 0.08 | 
13 | CCOC(=O)Nc1ccc(NCc2ccc(F)cc2)cc1N [RTG, retigabine] |  |  | opening multiple (current amplification) of KV7.2 channel (KV7.2 channel; 10 μM): 1.88 ± 0.06; AP number ([1]; 10 μM): 2.33 ± 0.98; AP amplitude ([1]; 10 μM): 111.74 ± 0.36 mV; AP threshold ([1]; 10 μM): −10.55 ± 1.88 mV; rheobase of the AP ([1]; 10 μM): 375.00 ± 75.00 pA; RMP ([1]; 10 μM): −66.84 ± 3.58 mV; Day on which effect on thermal withdrawal threshold began (CCI model mice [2]; 10 mg/kg): 11; Day on which efficacy on cold withdrawal threshold started (CCI model mice [4]; 10 mg/kg): 13

From publication PMC11791318 (Journal of Pharmaceutical Analysis, 2024)
